Screening data from PubChem.
KCC2 mod: modulators of human KCC2 chloride dependent transport | Q9H2X9 | KCC2 cells, thallium flux FluoZin-2 fluorescence | B-score of Tl+ flux slope (higher = more flux/activation; lower = inhibition) at 10 µM | 2.2% of 190,000 active | AID 1456;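 active = thallium flux slope and its plate-corrected score both differing from the plate sample mean at a set confidence after two filtering rounds, in either direction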;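 also: slope of fluorescence scaled to starting intensity during 10 to 20 s after thallium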
Diaphorase inh: diaphorase inhibition or chemical oxidation counter-screen; diaphorase resazurin-to-resorufin fluorescence, NADH, 16 min; bacterial (C. kluyveri) enzyme, not human; 0.69% of 190,000 active; inhibition, % at 20 µM;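 active = primary screen inhibition at 20 µM above a set limit, cut at about 50% in these data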;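 also: plate controls were DMSO with full reaction for no effect and wells lacking NADH for full effect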
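controls = No-NADH positive control and DMSO neutral control | system = Clostridium kluyveri diaphorase enzyme | timing = reaction incubation of 16 min at room temperature | signal = resorufin fluorescence 544/590 nm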
ROMK mod: modulators of human ROMK potassium channel; P48048; Tet-inducible ROMK, thallium flux fluorescence; actives lie on both sides; B-score at 10 µM; 2% of 130,000 active; AID 1918;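 active = signal ratio slope over the read window, or its plate-corrected B-score, at least 3 SD from the plate mean, either direction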;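 also: B-score of the F/F0 ratio slope over 7 to 12 s after thallium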
Lmaj promast: reduces viability of Leishmania major promastigotes | resazurin fluorescence viability | inhibition, % at 10 µM | 9% of 200,000 active | AID 1063; in the data active = inhibition above about 50%;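 also: promastigotes grown with compound for 44 hours at 28 °C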
Diaph act CS: counter-screen for diaphorase-based assays: diaphorase activators and chemical reducers; Diaphorase/resazurin coupled assay, resorufin fluorescence, 16 min; hits give high values; 1 = vehicle wells, 0 = NADH-free wells; activation factor at 20 µM; 0.005% of 190,000 active; AID 1229;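 active = diaphorase activity raised at least twofold by the compound at 20 µM; inactive = activation factor below 2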
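Material: Clostridium kluyveri diaphorase, purified enzyme; Quantity: enzyme 0.07 U/mL final; Medium: HEPES pH 7.4 buffer with MgCl2 and Tween 20; Dosing: single compound dose of 20 µM, 1% DMSO final; Schedule: 16 min reaction at room temperature; Measured by: red resorufin fluorescence at 544/590 nm excitation/emission.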
WT yeast gro inh: growth inhibition of WT yeast, mitochondrial fusion screen. inhibition, % at 10 µM. 2.1% of 190,000 active. AID 1362. mitochondrial fusion phenotypic screen, WT strain; in the data active = inhibition above about 58%; tested in S. cerevisiae
An asterisk follows results filed as active. Rows were chosen to be rich in hits. Some 12% of all compounds tested hit in one or more screens of this group.

What do the screens show for `CCN(CC)S(=O)(=O)c1ccc(N2CCCC2)c(NS(=O)(=O)c2ccccc2)c1`?
KCC2 mod: -1.49; Diaphorase inh: -0.6; Lmaj promast: 62.5*; Diaph act CS: 1; WT yeast gro inh: -13.9

What do the screens show for `O=C(Nn1c(C2CCCCC2)nc2ccccc2c1=O)c1ccc(Cl)c([N+](=O)[O-])c1`?
KCC2 mod: -1.68; Diaphorase inh: 28.2; ROMK mod: -0.133; Lmaj promast: 4.1; Diaph act CS: 0.7; WT yeast gro inh: 81.6*

How did Cn1c(N)c(C(=O)COC(=O)c2cc(C(F)(F)F)nc3ccccc23)c(=O)n(C)c1=O do in these assays?
KCC2 mod: -2.35; Diaphorase inh: 11.2; ROMK mod: 3.24; Lmaj promast: 13.4; Diaph act CS: 0.9; WT yeast gro inh: 5.2

How did CCOC(=O)C1=C(C)OC(N)=C(C#N)C1c1cc2ccccc2nc1N1CCCCC1 (stereo not drawn) do in these assays?
KCC2 mod: 0.418; Diaphorase inh: 29.4; ROMK mod: -0.398; Lmaj promast: 86.2*; Diaph act CS: 0.7; WT yeast gro inh: 10.3

What do the screens show for `COc1ccc(-n2cc(-c3ccc(C)cc3)[n+]3c2SCC3)cc1`?
KCC2 mod: 0.296; Diaphorase inh: 8.7; ROMK mod: -0.0281; Lmaj promast: 100.4*; Diaph act CS: 0.9; WT yeast gro inh: -1.0

Results for C/C(Cc1ccccc1)=N\NC(=O)CNC(=O)COc1ccccc1 ?
KCC2 mod: -0.169

What do the screens show for `O=C1/C(=C/c2ccc([N+](=O)[O-])cc2)C=C(c2ccccc2)N1c1ccccc1`?
Diaphorase inh: 16.0; Lmaj promast: -3.0; Diaph act CS: 0.8; WT yeast gro inh: -10.3

Results for COc1ccc(-c2nn(CCC(=O)O)cc2/C=C/C(=O)O)cc1[N+](=O)[O-] ?
KCC2 mod: 0.0452; Diaphorase inh: 14.5; ROMK mod: -0.0978; Lmaj promast: -7.9; Diaph act CS: 0.9; WT yeast gro inh: -6.4

How did O=C(NNc1ccc(Cl)cc1)c1cccs1 do in these assays?
KCC2 mod: -0.528

How did O=C(C1=C[C@@H](c2ccc(C(F)(F)F)cc2)C[C@@H](OCc2ccc(CO)cc2)O1)N1CCN(Cc2ccc3c(c2)OCO3)CC1 do in these assays?
KCC2 mod: 0.112; Diaphorase inh: 15.4; Lmaj promast: 55.9*; Diaph act CS: 0.8; WT yeast gro inh: 36.8

What do the screens show for `O=C(CSc1nnc(CCCOc2ccc(Cl)cc2Cl)o1)Nc1ccc(C(=O)O)cc1`?
KCC2 mod: 0.0858; Diaphorase inh: 6.8; ROMK mod: 0.176; Lmaj promast: -3.8; Diaph act CS: 0.9; WT yeast gro inh: -17.0

How did O=C(Cn1nc(-c2ccccc2Cl)ccc1=O)Nc1ccccc1-c1ccccc1 do in these assays?
ROMK mod: -1.14; Lmaj promast: 2.1; WT yeast gro inh: 67.2*

What do the screens show for `CCOC(=O)C1=C(C)NC(=O)NC1c1ccc(OC(=O)c2ccco2)c(OC)c1` (stereo not drawn)?
KCC2 mod: -0.633; Diaphorase inh: 9.8; Lmaj promast: 6.5; Diaph act CS: 0.9; WT yeast gro inh: -17.1

What do the screens show for `O=C(C1CCCN(Cc2ccccc2)C1)N1CCc2ccccc2C1` (stereo not drawn)?
KCC2 mod: 0.0669; Diaphorase inh: 9.9; ROMK mod: -0.774; Lmaj promast: 96.4*; Diaph act CS: 0.9; WT yeast gro inh: -12.1

Results for COc1cc(OC)cc(C(=O)N[C@H](C(=O)OCC(=O)Nc2ccc(C(N)=O)cc2)C(C)C)c1 ?
KCC2 mod: 1.24; Diaphorase inh: 6.1; Lmaj promast: 55.9*; Diaph act CS: 0.9; WT yeast gro inh: 9.8

How did O=C(c1ccc(Cl)c(S(=O)(=O)N2CCCC2)c1)N1CCN(c2ccccc2F)CC1 do in these assays?
KCC2 mod: -1.53; Diaphorase inh: 10.9; ROMK mod: -2.3; Lmaj promast: -4.9; Diaph act CS: 0.9; WT yeast gro inh: 16.4

What do the screens show for `COc1ccc(NCC(=O)Nc2ccccc2C#N)cc1Cl`?
KCC2 mod: -0.257; Diaphorase inh: 16.5; ROMK mod: -0.793; Lmaj promast: 86.5*; Diaph act CS: 0.8; WT yeast gro inh: -0.8

Results for Cc1ccc(CN2CCN(Cc3ccc4c(c3)OCCO4)CC2CCO)cc1 (stereo not drawn) ?
KCC2 mod: -0.403; Diaphorase inh: 10.8; ROMK mod: 0.000129; Lmaj promast: 48.0; Diaph act CS: 0.9; WT yeast gro inh: 8.7
